PREPL inh: inhibitors of human prolyl oligopeptidase-like enzyme PREPL | Q4J6C6 | recombinant PREPL, fluorescence polarization activity-based probe | inhibition, % at 5.96 µM | 320,000 tested, 0.68% active | AID 2751; in the data active means inhibition above about 43%;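 further: 0% = enzyme with DMSO and 100% = wells lacking enzyme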
UBC13 polyUb: human UBC13 polyubiquitination inhibition; inhibition, % at 20 µM; UBC13 polyubiquitin chain formation, TR-FRET; P61088; 330,000 tested, 0.47% active; AID 485273; in the data active means inhibition above about 45%, passing the limit was not always enough
UCH37 DUB inh: human UCH37 deubiquitinating enzyme inhibition. purified proteasome/UCH37, Ub-AMC cleavage fluorescence. inhibition, % (concentration not given with the values). 330,000 tested, 0.33% active. AID 588478;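 active means mean inhibition over replicate wells above about 20%, limit read from the data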;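 further: 0% = compound-free wells with enzyme and 100% = wells lacking proteasome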
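assay system = human UCH37 enzyme supplied as purified proteasome complex | amount = proteasome at 0.15 nM in the dispensed enzyme solution | schedule = 30 min compound-proteasome preincubation then 25 min substrate reaction, room temperature | measured by = fluorescence, ex 355 nm, em 460 nm | benchmarks = no-proteasome wells (full inhibition) and compound-free wells (no inhibition)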
Apaf-1 inh: human Apaf-1 inhibition; O14727; reconstituted apoptosome caspase-3 activity, DEVD-Rh110 fluorescence; inhibition, % at 20 µM; 330,000 tested, 0.71% active; active means inhibition of at least 40% at 20 µM;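 further: plate controls were DMSO wells for no effect and DEVD-CHO caspase inhibitor wells for full effect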
Target sequence (O14727 whole entry, looked up): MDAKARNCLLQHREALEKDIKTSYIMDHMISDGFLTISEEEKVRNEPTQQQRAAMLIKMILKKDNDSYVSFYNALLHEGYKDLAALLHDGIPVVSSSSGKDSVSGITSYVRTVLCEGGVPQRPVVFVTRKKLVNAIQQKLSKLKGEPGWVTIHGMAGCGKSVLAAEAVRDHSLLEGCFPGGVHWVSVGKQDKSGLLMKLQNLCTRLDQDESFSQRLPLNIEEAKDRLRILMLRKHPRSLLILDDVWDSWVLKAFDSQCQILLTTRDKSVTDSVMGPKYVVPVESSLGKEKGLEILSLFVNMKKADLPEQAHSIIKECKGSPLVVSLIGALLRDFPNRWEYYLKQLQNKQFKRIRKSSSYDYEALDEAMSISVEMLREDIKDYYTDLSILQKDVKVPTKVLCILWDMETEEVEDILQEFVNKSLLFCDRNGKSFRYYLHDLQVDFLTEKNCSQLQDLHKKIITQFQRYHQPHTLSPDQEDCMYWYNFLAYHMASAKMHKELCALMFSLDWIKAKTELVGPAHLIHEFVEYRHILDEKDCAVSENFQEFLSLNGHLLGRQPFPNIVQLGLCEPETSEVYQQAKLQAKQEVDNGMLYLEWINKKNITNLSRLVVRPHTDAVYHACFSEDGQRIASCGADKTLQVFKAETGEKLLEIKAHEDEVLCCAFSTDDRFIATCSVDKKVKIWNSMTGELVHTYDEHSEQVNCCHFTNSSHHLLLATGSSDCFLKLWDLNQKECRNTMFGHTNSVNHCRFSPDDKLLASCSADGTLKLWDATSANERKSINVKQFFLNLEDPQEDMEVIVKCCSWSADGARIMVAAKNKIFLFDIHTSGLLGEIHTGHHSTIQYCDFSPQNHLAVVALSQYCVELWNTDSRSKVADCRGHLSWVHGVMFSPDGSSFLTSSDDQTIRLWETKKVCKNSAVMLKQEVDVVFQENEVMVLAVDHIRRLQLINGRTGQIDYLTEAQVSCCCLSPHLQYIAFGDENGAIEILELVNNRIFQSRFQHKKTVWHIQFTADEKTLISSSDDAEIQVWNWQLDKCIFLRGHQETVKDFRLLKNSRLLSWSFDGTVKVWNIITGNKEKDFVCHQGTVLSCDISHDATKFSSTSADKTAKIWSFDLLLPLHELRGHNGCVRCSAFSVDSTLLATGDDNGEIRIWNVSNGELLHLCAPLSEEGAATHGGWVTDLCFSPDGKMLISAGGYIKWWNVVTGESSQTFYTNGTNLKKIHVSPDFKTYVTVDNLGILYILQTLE
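System: Apoptosome proteins | Medium: Hepes pH 7.5 with detergent and BSA | Also added: Cytochrome c trigger plus (Z-DEVD)2-Rh110 caspase-3 substrate | Incubation: 30 min compound preincubation, 50 min activation, room temperature | Detection: Rhodamine 110 fluorescence at Ex 480/Em 540 nm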
Apaf-1 inh conf: confirmation of Apaf-1 inhibitors. 1,800 tested, 25% active. reconstituted apoptosome, caspase-3 DEVD-Rh110 fluorescence. inhibition, % at 20 µM. AID 504614. shares compounds with Apaf-1 inh;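 active means mean inhibition of at least 40% at 20 µM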;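 further: plate controls were DMSO wells for no effect and DEVD-CHO caspase inhibitor control wells for full effect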
Rh110 quench: counter-screen for Apaf-1 inhibitors: fluorescence interference | shares compounds with Apaf-1 inh | 1,800 tested, under 10 active | activation (fluorescence interference), % at 20 µM | Rh110 fluorescence interference, quenched caspase reaction;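 active means signal rise of 40% or more at 20 µM, treated as a fluorescence artifact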
Apaf1 inh interf: counter-screen for Apaf-1 inhibitors: fluorescence interference, dose response. IC50, µM. 460 tested, under 10 active. AID 588538. shares compounds with Apaf-1 inh. fluorescence interference counterscreen, Apaf-1 assay format; call rule not given here
Numbers without * were called inactive; i = inactive; / = no result given. Sampled rows, rich in hits. Any-hit rate of the full collection: about 1.5%.

SMILES	PREPL inh	UBC13 polyUb	UCH37 DUB inh	Apaf-1 inh	Apaf-1 inh conf	Rh110 quench	others
COc1ccc(C=NNC(=O)CN2CCCCCCC2)c(C)c1C	/	/	3	/	/	/
COC(=O)c1ccc(-c2ncc(-c3cccc4ccccc34)o2)cc1	0	31	i	42*	9	7
CC[C@H](C)Cc1cn([C@@H](CCCN=C(N)N)C(=O)NCCCCCCCCCCC(=O)N2CCNCC2)nn1	18	40	2	35	/	/
O=C(COc1ccc2ccc(=O)oc2c1)Nc1ccc(N2CCCCC2)cc1	41	35	-165	47*	14	9
C=CCn1c(SCC(=O)NCCc2ccccc2)nnc1C1CC1	2	7	4	42*	31	7
COc1ccc(/C=C/c2cccc[n+]2C)c(O)c1	-1	-45	10	-8	/	/
Cc1ccc(C(=O)N/C(=C\c2ccc(-c3ccccc3[N+](=O)[O-])o2)C(=O)NCCCN(C)C)cc1	30	-14	14	56*	46*	-4	Apaf1 inh interf=>100
CCCCC(=O)NN=C(C)C1=C(C)C(C)(C)OC1=O	/	/	-1	/	/	/
COc1ccc(-n2c(NC(=O)c3ccco3)c(C#N)c3nc4ccccc4nc32)cc1	5	-25	-109	96*	93*	3	Apaf1 inh interf=>100
CCCCCOC(=O)c1c(N)n(CCOC)c2nc3ccccc3nc12	21	-15	i	94*	27	13
COc1ccc2ccccc2c1C=NNC(=O)CC1(C)OCCCO1	/	/	4	/	/	/
CN(C)c1ccc(NC(=O)Oc2ccccc2)cc1	21	-11	-1	48*	11	3
CCOC(=O)c1c(NC(=O)c2ccco2)sc2c1CCCC2	12	20	-335	6	/	/
CCOc1cc(/C=C2\C(=O)N(CCC#N)N=C2C)ccc1OCC(N)=O	25	-32	4	58*	4	-10
Cn1c(=O)cc(SCC(=O)N2CCN(Cc3ccc4c(c3)OCO4)CC2)c2ccccc21	-4	38	2	18	/	/
O=C(O)c1ccc(NN=Cc2ccc(-c3ccccc3Cl)o2)cc1	/	/	-35	/	/	/
S=c1[nH]nc(COc2ccccc2)n1N=Cc1cccnc1	/	/	0	/	/	/
O=C1c2ccccc2-c2nnc(-c3ccccc3)cc21	9	-43	0	71*	18	7
COc1ccccc1CNC(=O)CN1C(=O)NC(c2ccccc2)(c2ccc(C)c(C)c2)C1=O (stereo not drawn)	/	0	5	66*	15	-2
CCOC(=O)c1c(NC(=O)CN2CCN(C(=O)c3ccco3)CC2)sc2c1CCCC2	29	13	2	48*	8	10
O=C(Nc1ccccc1N1CCCC1)C1CCN(S(=O)(=O)c2cccc(C(F)(F)F)c2)CC1	9	-7	0	42*	7	15
CCc1nnc(NC(=O)c2ccc(S(=O)(=O)N3CCCCC3)cc2)s1	-1	-1	1	55*	16	2
CCOC(=O)c1nn(-c2ccccc2)c(=O)c2c(N)scc12	6	-24	6	56*	22	2
C=CCn1cnc2c(c1=O)c1nc3ccccc3nc1n2N=Cc1cccc(OC)c1OC	/	/	-14	/	/	/
Cc1cccc(NC(=O)NCc2ccc3c(c2)cc(C)n3C)c1	15	18	2	54*	-2	-2
SMILES	PREPL inh	UBC13 polyUb	UCH37 DUB inh	Apaf-1 inh	Apaf-1 inh conf	Rh110 quench	others
Cc1ccc(C(=O)N/C(=C\c2ccc(-c3ccccc3[N+](=O)[O-])o2)C(=O)NCCN(C)C)cc1	16	-16	12	53*	33	2
CN1CCN(C(=O)c2cccc(-c3cc(O)c4ncccc4c3)c2)CC1	24	17	4	-1	/	/
COc1ccc2cc(C(=O)C3CCCN(C(=O)c4csnn4)C3)ccc2c1 (stereo not drawn)	22	15	-438	16	/	/
Cc1ccc(NC2=C/C(=N/S(=O)(=O)c3cccs3)c3ccccc3C2=O)cc1	5	-70	/	92*	95*	7	Apaf1 inh interf=>100
COC(=O)/C(=C/Nc1ccc(O)cc1)[N+](=O)[O-]	31	-1	7	91*	16	12
Cc1ccc(N=Nc2c(N)[nH]n3c(=O)cc(-c4ccccc4)nc23)cc1	29	-109	9	55*	64*	4	Apaf1 inh interf=>100
CN(Cc1ccc(Cl)cc1)C(=O)c1ccc(S(=O)(=O)NCc2ccco2)cc1	7	18	0	-1	/	/

Screening data from PubChem.
